Laboratory results from ChEMBL document CHEMBL1122247, “2-(6-carboxyhexyl)cyclopentanone hexylhydrazone. A potent and time-dependent inhibitor of platelet aggregation” (1983).

Tests used:
[1] = Tested for effect of […] against PGH-2 at 100 uM concentration; assay type: functional; settings: Homo sapiens, Plasma
[2] = Tested for effect of plasma containing platelets (PRP) against platelet free plasma at 500 uM concentration; assay type: functional; settings: Homo sapiens
In short: (§1)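 Hydrazone in ethanol was added to platelet-free plasma (100 μM final) and stirred. At 10-min intervals up to 1 h, aliquots were transferred to PRP (1 μM final). Aggregation to 500 μM arachidonic acid was then measured turbidimetrically at 37 °C. Controls had hydrazone added directly to PRP; seven donors.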

[3] = Time to complete inhibition of arachidonic acid (500 uM)-induced aggregation in platelet-rich plasma (PRP); settings: Homo sapiens
[4] = Tested for effect of plasma containing platelets (PRP) against ADP at 100 uM concentration; assay type: functional; settings: Homo sapiens
In short: (§2)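 In human PRP, 100 μM hydrazone was tested against aggregation induced by U46619 (1–3 μM) or ADP (5 μM). Aggregation was measured by the Born turbidimetric method at 37 °C over 3 min. Reagents were added as 10-μL aliquots per mL of PRP. Percent inhibition is averaged over nine donors.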

[5] = Tested for effect of plasma containing platelets (PRP) against arachidonic acid at 1 uM concentration; assay type: functional; settings: Homo sapiens
[6] = Tested for effect of plasma containing platelets (PRP) against platelet free plasma at 1 uM concentration; assay type: functional; settings: Homo sapiens; in short: as §1
[7] = Tested for effect of plasma containing platelets (PRP) against arachidonic acid at 0.1 uM concentration; assay type: functional; settings: Homo sapiens
[8] = Tested for effect of plasma containing platelets (PRP) against U-46,619 at 100 uM concentration; assay type: functional; settings: Homo sapiens; in short: as §2
[9] = Tested for effect of plasma containing platelets (PRP) against PGH-2 at 0.6 uM concentration; assay type: functional; settings: Homo sapiens
[10] = Tested for effect of plasma containing platelets (PRP) against arachidonic acid (500 uM) at 100 uM concentration; assay type: functional, Homo sapiens
In short: (§3)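 Human platelet-rich plasma was pretreated 1 min with 25–100 μM agent, then challenged with arachidonic acid (500 μM) or U46619 (1 μM). Aggregation was followed turbidimetrically (Born) at 37 °C. Percent inhibition versus vehicle controls was read 3 min after agonist. Results are mean ± SEM from at least three separate blood donors.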

[11] = Tested for effect of plasma containing platelets (PRP) against arachidonic acid (500 uM) at 50 uM concentration; assay type: functional, Homo sapiens; in short: as §3
[12] = Tested for effect of plasma containing platelets (PRP) against arachidonic acid (500 uM) at 25 uM concentration; assay type: functional, Homo sapiens; in short: as §3
[13] = Tested for effect of plasma containing platelets (PRP) against U-46,619 (1 uM) at 100 uM concentration; assay type: functional, Homo sapiens; in short: as §3
[14] = Tested for effect of plasma containing platelets (PRP) against U-46,619 (1 uM) at 50 uM concentration; assay type: functional, Homo sapiens; in short: as §3
[15] = Tested for effect of plasma containing platelets (PRP) against U-46,619 (1 uM) at 25 uM concentration; assay type: functional, Homo sapiens; in short: as §3

Compound | inhibition at 100 µM [1] | inhibition at 500 µM [2] | time to complete inhibition at 500 µM [3] | inhibition at 100 µM [4] | inhibition at 1 µM [5] | inhibition at 1 µM [6] | inhibition at 0.1 µM [7] | inhibition at 100 µM [8] | inhibition at 0.6 µM [9] | Inhibition [10] | Inhibition [11] | Inhibition [12] | Inhibition [13] | Inhibition [14] | Inhibition [15]
CCCCCCN/N=C1\CCCC1CCCCCCC(=O)O (stereo not drawn) | 89% | 100% | 27 min | 6% | 99% | 29% | 44% | 4% | 6% |  |  |  |  |  | 
CCCCCC(=O)N/N=C1\CCCC1CCCCCCC(=O)O (stereo not drawn) |  |  |  |  |  |  |  |  |  | 98% | 17% | 8% | 30% | 6% | 
CCCCCCCN[C@H]1CCC[C@@H]1CCCCCCC(=O)O (relative stereo) |  |  |  |  |  |  |  |  |  |  | 100% | 100% |  | 98% | 76%
